Assay results from article PMC5624728 (Journal of pharmaceutical innovation, 2017).
≈ marks a conversion by molar mass, not a printed value. Where “and” joins values, the source holds several entries; their conditions need not be identical. Equal values may be shown once. Read-outs that look alike come from different tables or passages of the source.

What was measured:
[1] = 25 °C/60% RH and 65 °C, at least 10 days, 40% acetonitrile
[2] = tested on: HIV-1; conditions: antiviral EC50; cited from earlier work
[3] = pH stability of CSIC in solution; assay type: physicochemical
[4] = tested on: J774A.1 mouse macrophage cells; conditions: J774A.1, 24 h exposure, MTT
[5] = tested on: HIV-1 RT; conditions: tight-binding inhibitor; cited from earlier work
[6] = Oxidation stability; assay type: physicochemical; conditions: 3% H2O2, room temperature, up to 10 days
Outline: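 Test compound dissolved at 100 μg/mL final in 40% (v/v) aqueous acetonitrile containing 3% H2O2. Kept at room temperature. Aliquots taken at set intervals up to 10 days. Drug content quantified by HPLC (flow 1.4 mL/min). Results given as mean ± standard deviation.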

[7] = tested on: NNRTI resistance mutation K103N; conditions: compared to other NNRTIs; cited from earlier work
[8] = tested on: HEC-1A human endometrial epithelial cells; conditions: 24 h exposure, MTT
[9] = CSIC solubility in cosolvent matrixes; assay type: physicochemical
[10] = Photolysis stability; assay type: physicochemical
Outline: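 Half of each group was foil-wrapped as the dark control. All were held at 30 °C/65% RH under fluorescent light (2 × 20 watts) for 12 days. Aliquots at set times were assayed by HPLC. Light versus dark was compared by a repeated-measures mixed model with pairwise comparisons.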

[11] = Solubility of CSIC in acetonitrile, water and water/acetonitrile; assay type: physicochemical; conditions: room temperature, 5 days

For `NC(=O)c1[nH]c2ccc(Cl)cc2c1S(=O)(=O)c1ccccc1` [CSIC, 5-chloro-3-[phenylsulfonyl] indole-2-carboxamide], the “drug concentration over time” value [1] is listed as “remained unchanged”, the EC50 [2] is listed as ~1 nM and 1 nM and the drug loss ([3]; all pH conditions (1.2-10), at least 10 days, room temperature) is listed as less than 5%. For the same compound, the “drug detected compared to time zero” value ([3]; all pH conditions, each time point up to 10 days) was “more than 95%”, the “50% cytotoxic concentration (CC50)” value [4] was “greater than 5 μg/mL” and the “binding and dissociation behaviour” value [5] was “binds rapidly but then dissociates very slowly”. For the same compound, the drug loss [6] was 20%, the “activity against K103N” value [7] was “retaining good activity” and the “50% cytotoxic concentration (CC50)” value [8] was “greater than 5 μg/mL”. The Solubility ([9]; S1: PEG 400 0%, propylene glycol 50%, glycerin 50%) was 5.23 mg/mL (≈ 15.6 mM), the Solubility ([9]; S2: PEG 400 12.5%, propylene glycol 37.5%, glycerin 50%) was 10.60 mg/mL (≈ 31.7 mM) and the Solubility ([9]; S3: PEG 400 12.5%, propylene glycol 50%, glycerin 37.5%) was 12.85 mg/mL (≈ 38.4 mM). The Solubility ([9]; S4: PEG 400 25%, propylene glycol 25%, glycerin 50%) was 12.85 mg/mL (≈ 38.4 mM), the Solubility ([9]; S5: PEG 400 25%, propylene glycol 37.5%, glycerin 37.5%) was 17.08 mg/mL (≈ 51 mM) and the Solubility ([9]; S6: PEG 400 25%, propylene glycol 50%, glycerin 25%) was 19.99 mg/mL (≈ 59.7 mM). For the same compound, the Solubility ([9]; S7: PEG 400 37.5%, propylene glycol 12.5%, glycerin 50%) was 20.46 mg/mL (≈ 61.1 mM), the Solubility ([9]; S8: PEG 400 37.5%, propylene glycol 25%, glycerin 37.5%) was 21.81 mg/mL (≈ 65.1 mM) and the Solubility ([9]; S9: PEG 400 37.5%, propylene glycol 37.5%, glycerin 25%) was 24.63 mg/mL (≈ 73.6 mM). The Solubility ([9]; S10: PEG 400 37.5%, propylene glycol 50%, glycerin 12.5%) was 22.59 mg/mL (≈ 67.5 mM), the Solubility ([9]; S11: PEG 400 50%, propylene glycol 0%, glycerin 50%) was 22.86 mg/mL (≈ 68.3 mM) and the Solubility ([9]; S12: PEG 400 50%, propylene glycol 12.5%, glycerin 37.5%) was 23.67 mg/mL (≈ 70.7 mM). The Solubility ([9]; S13: PEG 400 50%, propylene glycol 25%, glycerin 25%) was 24.31 mg/mL (≈ 72.6 mM), the Solubility ([9]; S14: PEG 400 50%, propylene glycol 37.5%, glycerin 12.5%) was 28.21 mg/mL (≈ 84.3 mM) and the Solubility ([9]; S15: PEG 400 50%, propylene glycol 50%, glycerin 0%) was 28.64 mg/mL (≈ 85.5 mM). For the same compound, the Solubility ([9]; S16: PEG 400:propylene glycol:glycerin 10:2:4 (PEG 400 62.5%)) was 22.7 mg/mL (≈ 67.8 mM), the Solubility ([9]; S17: PEG 400:propylene glycol:glycerin 10:3:3 (PEG 400 62.5%)) was 20.7 mg/mL (≈ 61.8 mM) and the Solubility ([9]; S18: PEG 400:propylene glycol:glycerin 10:4:2 (PEG 400 62.5%), i.e. 5:2:1 w/w/w) was 30.2 mg/mL (≈ 90.2 mM). For the same compound, the Solubility ([9]; S19: PEG 400:propylene glycol:glycerin 6:1:1 (PEG 400 75%)) was 29.1 mg/mL (≈ 86.9 mM), the Solubility ([9]; S20: PEG 400:propylene glycol:glycerin 3:1:0 (PEG 400 75%)) was 28.8 mg/mL (≈ 86 mM) and the “log P” value was ~ 3. For the same compound, the “Log P” value (1:1 (v/v) octanol/water) was 3.72, the “Log P” value (1:2 (v/v) octanol/water) was 3.72 and the “Log P” value (2:1 (v/v) octanol/water) was 3.69. For the same compound, the “stability stored in the dark” value ([10]; dark, 30 °C/65% RH, at least 12 days) was “stable”, the “decline of drug concentration” value ([10]; fluorescent light source (2 × 20 watts), 12 days) was 4% and the Solubility ([11]; 40% (v/v) acetonitrile) was 0.36 mg/mL and 1.1 mM. For the same compound, the Solubility ([11]; 100% acetonitrile) was 1.7 mg/mL and 5.1 mM and the Solubility ([11]; water) was 0.0014 mg/mL and 4.3 μM.
